Data reported in ChEMBL document CHEMBL1140973, “New Pd(II) complexes of the synthesized 1-N-substituted thiosemicarbazones of 3-indole carboxaldehyde: characterization and antiamoebic assessment against E. histolytica” (Eur J Med Chem, 2008).
pIC50: −log10 of the molar value.

Key:
Entamoeba histolytica = test: Antiamoebic activity against Entamoeba histolytica HM1:IMSS after 72 hrs by microplate method; assay type: functional, organism-based
Method in brief: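 E. histolytica HM1:IMSS trophozoites in a microplate assay. Samples in DMSO plus medium (1 mg/mL), diluted to 0.1 mg/mL, then twofold serial dilutions. Inoculum 1.7 × 10^4 amoebae/well (viability by trypan blue), N2-gassed, 37 °C for 72 h. Cells methanol-fixed, eosin-stained, dye released in 0.1 N NaOH, OD 490 nm. % inhibition vs untreated control against log dose; IC50 by linear regression.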

HEK293 (human) = test: Cytotoxicity against human HEK293 cells after 44 hrs by MTT assay; conditions: HEK293, 44 h
[1] = Safety index, IC50 for transformed human kidney epithelial cells to IC50 for Entamoeba histolytica HM1:IMSS
[2] = Safety index, IC50 for human […] to IC50 for Entamoeba histolytica HM1:IMSS; assay type: toxicity, cell-based; conditions: read-out: Ratio IC50
Method in brief: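 Safety index = IC50 in human kidney epithelial cells (MTT, 44 h + 4 h) divided by IC50 against E. histolytica HM1:IMSS (microplate eosin assay, 72 h).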

| Structure (SMILES) | pIC50 (Entamoeba histolytica) | pIC50 (HEK293 (human)) | selectivity ratio [1] | selectivity ratio [2] |
| --- | --- | --- | --- | --- |
| NC(=S)N/N=C\c1c[nH]c2ccccc12 | 4.94 | < 4.00 | > 8.68 |  |
| Cc1ccc(NC(=S)N/N=C\c2c[nH]c3ccccc23)cc1 | 5.49 | < 4.00 | > 30.8 |  |
| CCCNC(=S)N/N=C\c1c[nH]c2ccccc12 | 5.16 | < 4.00 | > 14.6 |  |
| CC(C)NC(=S)N/N=C\c1c[nH]c2ccccc12 | 5.12 | < 4.00 | > 13.1 |  |
| CCCCN(C)C(=S)N/N=C\c1c[nH]c2ccccc12 | 5.26 | < 4.00 | > 18.2 |  |
| S=C(NCc1ccccc1Cl)N/N=C\c1c[nH]c2ccccc12 | 5.48 | < 4.00 | > 30.5 |  |
| Cc1cccc(NC(=S)N/N=C\c2c[nH]c3ccccc23)c1 | 5.89 | < 4.00 | > 77.5 |  |
| Cc1ncc([N+](=O)[O-])n1CCO [METRONIDAZOLE] |  | < 4.00 | > 55.2 |  |

The remaining molecules from weak to strong by pIC50 (Entamoeba histolytica), led by results:

| pIC50 (Entamoeba histolytica) | Structure (SMILES) | pIC50 (HEK293 (human)) | selectivity ratio [1] | selectivity ratio [2] |
| --- | --- | --- | --- | --- |
| 5.22 | Fc1ccc(NC(=S)N/N=C\c2c[nH]c3ccccc23)c(F)c1 |  |  | > 16.5 |
| 5.24 | CC(C)CNC(=S)N/N=C\c1c[nH]c2ccccc12 | < 4.00 | > 17.4 |  |
| 5.39 | CCCCNC(=S)N/N=C\c1c[nH]c2ccccc12 | < 4.00 | > 24.4 |  |
| 5.59 | CCN(CC)C(=S)N/N=C\c1c[nH]c2ccccc12 | < 4.00 | > 38.8 |  |
| 5.61 | CN(Cc1ccccc1)C(=S)N/N=C\c1c[nH]c2ccccc12 | < 4.00 | > 40.6 |  |
| 5.69 | Cc1ccccc1NC(=S)N/N=C\c1c[nH]c2ccccc12 | < 4.00 | > 48.8 |  |
